Experimental data published in PubChem BioAssay AID685 (PCMD, 2007).
In all, about 30,000 compounds went through this assay and about 80 (0.3%) were called active. The sample holds actives, similar compounds and a random draw of the others, so the mix is not that of the screen.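 The calls were made as follows: active = mutant and wild-type yeast strains alike exhibit over 30% growth inhibition; inconclusive = a strain exceeds 50% while the second remains under 30%; inactive = the rest.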

Assay: yeast growth toxicity, wild-type and mutant, primary screen, cytotoxicity control for eIF2B function restoration project, wild-type and eIF2Bepsilon R284H mutant, A595 (AID 685);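 also: 0% = untreated cell controls and 100% = YPD media blanks without cells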
Conditions: A595 turbidity, 16 h, stronger effect = higher value, screened at 25 µM (by protocol)
Procedure, shortened: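 Schedule: 16 h growth with compound, 30 °C. System: yeast, wild-type or eIF2Bepsilon-R284H mutant. Doses: one dose, 25 µM compound[…]. Buffer or medium: YPD. Signal: turbidity measured as absorbance at 595 nm. Read-out basis: growth inhibition (%) versus cell controls and blanks.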

[1] = S. cerevisiae eIF2Bepsilon-R284H mutant growth

| SMILES | growth inhibition [1] | growth inhibition (S. cerevisiae wild-type growth) |
| --- | --- | --- |
| COc1ccc(NC(=O)CC2COc3ccccc3O2)c(OC)c1 (centres undefined) | 19.1% | 20% (inactive) |
| O=C(Cn1cnc2ccccc2c1=O)NCC1COc2ccccc2O1 (centres undefined) | 10.9% | 3.57% (inactive) |
| CCCCNC(=O)OC(C)CNC(=O)OC (centres undefined) | 15% | 15.4% (inactive) |
| Cc1cc(C)n(-c2ccc(Cl)c(C(=O)O)n2)n1 | -10% | 22.7% (inactive) |
| CCCc1nc(NCc2ccc3c(c2)OCO3)c2nnn(Cc3ccccc3Cl)c2n1 | -4.84% | -14.3% (inactive) |
| CCCCCCNC(=O)CSc1nccn1Cc1ccccc1 | 11.1% | 20.4% (inactive) |
| CC(C)CC(=O)Nc1cc(C(F)(F)F)ccc1N1CCOCC1 | 10.5% | 18.6% (inactive) |
| Cc1ccc(S(=O)(=O)NC(=O)COc2ccccc2C)cc1 | 10.5% | 6.06% (inactive) |
| CCOC(=O)C1=C(C)NC(SC)=NC1c1ccccc1 (centres undefined) | -3.45% | -15.1% (inactive) |
| COc1ccc(C2CC(=O)n3c(nc4ccccc43)S2)cc1OC (centres undefined) | -2.13% | 32% (inactive) |
| COc1cccc2cc(C(=O)N3CCN(C(=O)c4ccccc4)CC3)c(=O)oc12 | 9.38% | 8.28% (inactive) |
| COC(=O)c1ccc(Cc2ccccc2)o1 | 19.4% | 10% (inactive) |
| COC(=O)Nc1ncc(CN2CCCCC2)s1 | 6.45% | -0.8% (inactive) |
| C=CCNC(=O)c1ccc(C)c(Br)c1 | 0% | 6.76% (inactive) |
| CCn1nccc1C(=O)Nc1ccc(Cl)c(Cl)c1 | -8.33% | 12.8% (inactive) |
| Cc1ccc(CNC(=O)COc2ccc(S(=O)(=O)NC(C)C)cc2)cc1 | 11.6% | 20.3% (inactive) |
| Cc1ccc(C(=O)N2CCCC2)c(F)c1F | 20% | 0.21% (inactive) |
| CC(=O)Nc1cccc(Oc2cc(C#N)c(C#N)cc2N2CCOCC2)c1 | -4.55% | -7.1% (inactive) |
| CCc1ccc(NC(=O)CN2C(=O)CSC2=O)cc1 | -8.82% | 5% (inactive) |
| OC(C#CCN1CCOCC1)(c1ccccc1)C1CCCCC1 (centres undefined) | 7.89% | 34.3% (inactive) |
| O=S(=O)(NCCOc1cccc2cccnc12)c1ccc(F)cc1 | 0% | -11.7% (inactive) |
| COC(=O)C1CCN(CC(N)=O)CC1 | 17.5% | 20.8% (inactive) |

| SMILES | growth inhibition [1] | growth inhibition (S. cerevisiae wild-type growth) |
| --- | --- | --- |
| O=c1c2ccccc2nc2n1C1(CCCCC1)Cc1ccccc1-2 | 2.94% | 5.38% (inactive) |
| CCn1nc(C)c(NC(=O)/C=C/c2ccc(OC)c(COc3ccc(Br)cc3)c2)c1C | 50% | 54.5% (active) |
| CN(C)/C=C1/C(=O)Nc2ccccc21 | 0% | 16.7% (inactive) |
| CCCc1nc2sc3c(c2c(=O)n1NC(=O)CCCl)CCCC3 | 9.3% | -7.93% (inactive) |
| CCn1c(-c2ccoc2C)n[nH]c1=S | 22.8% | 21.4% (inactive) |
| Cc1ccc(N2C(=O)CC(Sc3ncn[nH]3)C2=O)cc1 (centres undefined) | 23.8% | 1.62% (inactive) |
| Cc1cc(C)cc(NC(=O)C2CCN(c3nc(C)cc(C)n3)CC2)c1 | -2.94% | 5.33% (inactive) |
| CCC(=O)N(Cc1ccccc1)c1ccccn1 | 15% | 1.54% (inactive) |
| Cn1c(Cn2nnc3ccccc32)nnc1SCC(=O)c1ccccc1F | 16.2% | 4.07% (inactive) |
| O=C(N/N=C/c1ccc(O)cc1)/C(=C/c1ccc([N+](=O)[O-])cc1)NC(=O)c1ccccc1 | 15% | 5% (inactive) |
| Cc1cc2nc(C)n(CCCNC(=O)Nc3ccccc3)c2cc1C | -4.76% | 26.8% (inactive) |
| CC(=O)OC(C(=O)NC1CCCCC1)c1ccccc1 (centres undefined) | 0% | 11% (inactive) |
| CS(=O)(=O)Nc1ccc(C(=O)N2CCCC2)cc1 | 11.6% | 38.3% (inactive) |
| Cc1cc(=O)[nH]c(SCC(=O)N2c3ccccc3CC2C)n1 (centres undefined) | 3.57% | 4.67% (inactive) |
| CN1C(=O)C(CC(N)=O)N(NC(=O)c2ccc(Cl)cc2)C1=S (centres undefined) | 9.52% | 33.8% (inactive) |
| CCOc1cc(NC(=O)c2cnccn2)c(OCC)cc1NC(=O)c1ccc(C)cc1 | -33.3% | -5.09% (inactive) |
| CCC1CCCCN1CCCNC(=O)C1CCC(Cn2c(=O)[nH]c3ccccc3c2=O)CC1 (centres undefined) | 15.6% | 10% (inactive) |
| CCN(CC)S(=O)(=O)c1ccc2c3c(cccc13)C(=O)S2 | -4.76% | 16.2% (inactive) |
| Cc1ccc(S(=O)(=O)N(c2cccc(C)c2)C2CCS(=O)(=O)C2)cc1 (centres undefined) | 0% | 8.71% (inactive) |
| Cc1cc(=O)[nH]c(SCc2cccc(F)c2)n1 | 0% | 10.8% (inactive) |
| CCN(c1ccccc1)S(=O)(=O)c1ccc(NC(=O)C(C)(C)C)cc1 | 15% | -4.62% (inactive) |
| Cc1cc(-c2ccccc2)nc(N2CCC(C(=O)NC34CC5CC(CC(C5)C3)C4)CC2)n1 | -19.1% | 2.16% (inactive) |

| SMILES | growth inhibition [1] | growth inhibition (S. cerevisiae wild-type growth) |
| --- | --- | --- |
| COc1ccc(CN2CN(C(C)C)CSC2=S)cc1 | 81.8% | 44.7% (active) |
| CCOc1ccc(S(=O)(=O)NCCSc2ccccc2)cc1 | 12.5% | 10% (inactive) |
| O=C(CCc1ccccc1)NCc1cccnc1 | 4.55% | -12.1% (inactive) |
| COc1ccc(C)cc1S(=O)(=O)NCCc1ccccc1 | 12.9% | 4.64% (inactive) |
| CCc1c(O)nc(SCC(=O)Nc2ccccc2)n(C(C)CC)c1=O (centres undefined) | 12.8% | 10% (inactive) |
| CC(C)(C)N1CC(c2nc3ccccc3n2Cc2ccc(F)cc2)CC1=O (centres undefined) | 20% | 5% (inactive) |
| CCn1cc(C(=O)NCC2CCCO2)c(=O)c2cc(S(=O)(=O)N3CCCCC3)ccc21 (centres undefined) | -11.1% | 6.79% (inactive) |
| COC(=O)c1ccccc1NC(=O)CN(Cc1ccc(Cl)cc1)S(C)(=O)=O | 6.98% | 4.14% (inactive) |
| CCOCCCNC(=O)c1c[nH]c2cc(C)ccc2c1=O | -17.9% | 16.6% (inactive) |
| Cc1[nH][nH]c(=O)c1N=Nc1ccccc1 | 8.33% | 25.8% (inactive) |
| CCN(c1ccccc1)S(=O)(=O)c1ccc(C(=O)Nc2nccs2)cc1 | 0% | 18.7% (inactive) |
| CC(=NCc1ccco1)c1c(C(F)(F)F)[nH]n(-c2nc3ccccc3s2)c1=O | 7.61% | 34.2% (inactive) |
| COc1ccc(OCC(=O)N2CCOCC2)cc1 | 17.9% | 15.5% (inactive) |
| CC(C)(C)n1nnnc1C(c1ccc(F)cc1)N1CCN(Cc2ccc3c(c2)OCO3)CC1 (centres undefined) | -18.2% | 15% (inactive) |
| CCCCc1nnc(NC(=O)CSc2nc(C)cc(=O)[nH]2)s1 | 20% | 14.6% (inactive) |
| CC/S(CC1CC1(Cl)Cl)=N\S(=O)(=O)c1ccc(C)cc1 (centres undefined) | 25.5% | 20.7% (inactive) |
| COC(=O)C1C(=O)NCC1c1ccc(OC)cc1 (centres undefined) | 10.3% | 14.6% (inactive) |
| CCCCOc1ccc(C(=O)NCc2ccncc2)cc1 | 18.6% | 33.8% (inactive) |
| Nc1c(C(=O)NCc2ccccc2)sc2nc3c(cc12)C(=O)CCC3 | 0% | -16.4% (inactive) |
| Cc1[nH][nH]c(=O)c1C(c1ccc(-c2ccc(Cl)cc2)o1)c1c(C)[nH][nH]c1=O | 63% | 75.8% (active) |
| O=C(c1ccc(Cl)c(Cl)c1)N1CCCC1 | 8.89% | 28.3% (inactive) |
| COc1cccc(N2CC(C(=O)Nc3c(C)cccc3C)CC2=O)c1 (centres undefined) | -17.4% | -10.6% (inactive) |

| SMILES | growth inhibition [1] | growth inhibition (S. cerevisiae wild-type growth) |
| --- | --- | --- |
| CC(C)N(C(=O)COC(=O)c1ccccc1C(=O)N1CCN(c2ccc(F)cc2)CC1)C(C)C | -1.35% | -10% (inactive) |
| CN1CCN(C(=O)Cn2c(C(F)(F)F)nc3ccccc32)CC1 | 25% | 9.62% (inactive) |
| CCN1CCCC1Cn1cnc2c([nH]c3cc(OC)ccc32)c1=O (centres undefined) | 8.7% | 10% (inactive) |
| O=C(O)c1cc2ccccc2c(=O)s1 | -9.52% | 17.3% (inactive) |
| c1ccc(CSCCc2ccncc2)cc1 | 20% | 22.3% (inactive) |
| CCCCSc1[nH]c(=O)c(C(=O)OCC)cc1C#N | 5% | 2.76% (inactive) |
| FC(F)(F)c1nnc2ccc(N3CCN(c4ccccc4)CC3)nn12 | 9.68% | 11.8% (inactive) |
| Nc1nc(SCc2ccccc2Cl)n[nH]1 | 16.2% | -0.77% (inactive) |
| COc1cc(S(=O)(=O)N(Cc2cccs2)C2CC2)ccc1-n1cnnn1 | -4.17% | 13% (inactive) |
| Cc1cc(NC(=O)CN2CCCC(C)C2)n(-c2nc3ccccc3s2)n1 (centres undefined) | -42.9% | -15.7% (inactive) |
| Cc1ccc(-c2noc(CSc3nnc(-c4ccncc4)n3-c3ccc(F)cc3)n2)cc1 | 11.6% | 17.6% (inactive) |
| COC(=O)c1sc(=S)n(-c2ccc(Cl)cc2)c1C | 14.5% | 9.64% (inactive) |
| C=C(C)CSc1nnc(-c2ccc(C)cc2)n1N | 10.3% | -3.2% (inactive) |
| CCCCN(CC)CCNC(=O)c1[nH]c(C)c(C(C)=O)c1C | 17.6% | 11.2% (inactive) |
| COC(=O)c1ccc(/C=N\n2c(C)nnc2C)cc1 | -3.85% | -0.22% (inactive) |
| COc1cccc2c1OCC1COc3c(c(=O)n(C)c(=O)n3C)C21 (centres undefined) | 8.33% | 14.8% (inactive) |
| CC1(C)NC(=O)N(CCCCSc2ccc(Cl)cc2)C1=O | 15.6% | 21.2% (inactive) |
| O=C(c1cccc(F)c1)N1CCC(O)(c2cccnc2)CC1 | -27.3% | 1.72% (inactive) |
| CC(c1ccco1)N(C(=O)COc1ccccc1[N+](=O)[O-])c1ccccn1 (centres undefined) | -23.8% | -11% (inactive) |
| CCOc1ccc(-c2nc(C)sc2CC(=O)O)cc1 | 14.9% | 16.7% (inactive) |
| COc1ccc(CCNC(=O)CN(c2ccccc2)S(C)(=O)=O)cc1OC | 12.8% | 18.3% (inactive) |
